Measurements reported in article PMC6492960 (Oncoimmunology, 2019).

How the values were obtained:
[1] = test system: splenocytes of immunised HLA-DR4 transgenic mice; experiment: Epitope mapping, HLA-DR4 transgenic mice; format: cell-based, mouse; details: Supplementary Figure 3
[2] = test system: splenocytes of immunised HLA-DP4 transgenic mice (IFNγ); format: cell-based, mouse; details: anti-CD4 20 µg/ml, 15 min prior to peptide
How it was run: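 HLA-A2.1/HLA-DP4/hCD4 transgenic mice (8–12 weeks) immunised s.c. at tail base on days 0, 7 and 14 with 25 µg peptide in PBS emulsified with CpG ODN 1826 and MPLA (5 µg each). Spleens taken day 20. Splenocytes (5 × 10^5/well) given anti-CD4 GK1.5 before 10µg/ml peptide; quadruplicate wells, 40 h, 37°C, 5% CO2. LPS positive control. Spots counted automatically.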

[3] = test system: TCR α and β chain CDR3 of CD4+ CFSE^high and CFSE^low cells; experiment: TCR α and β CDR3 repertoire diversity of sorted CD4+ CFSE high/low cells; design: species or system human; details: for Diversity Index (D50) TRA / Diversity Index (D50) TRB: day 10, non-normalised
How it was run: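 CD25-depleted human PBMCs were labelled with 5µM CFSE for 5 min at room temperature and cultured at 1.5-2x10^6/ml with 10μg/ml citrullinated peptide or vehicle. On day 10 they were stained for CD4/CD8 and sorted into CD4+ CFSEhigh and CFSElow populations. RNA then went through RT-PCR, ARM-PCR with human TCR α/β primers, and NGS bulk sequencing. D50 is the percentage of clones accounting for the cumulative 50% of CDR3 counts.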

HLA-DP4 = details: cited from earlier work
[4] = biological target: HLA-DP4 (HLA-DPA*0103 α chain / HLA-DPB*0401 β chain) (human); experiment: ELISA
[5] = donor BD0011, CD4+ CFSE^High (non-proliferating)
[6] = donor BD0011, CD4+ CFSE^Low (proliferating)
[7] = donor BD0008, CD4+ CFSE^High (non-proliferating)
[8] = donor BD0008, CD4+ CFSE^Low (proliferating)

FSSLNL-cit-ETNLDSL [Vimentin 418-431 cit]
shorter epitope mapping in HLA-DR4 transgenic mice [1]: consistent with findings in the HLA-DR4 transgenic mice mapping shorter peptide sequences

LPNFSSLNL-cit-ETNLDSLPL [Vimentin 415-433 cit]
IFNγ ELISpot response in presence of CD4 blocking antibody [2]: Responses were lost | Diversity Index (D50) TRA [3, 5]: 9.9 | Diversity Index (D50) TRB [3, 5]: 5.9 | Diversity Index (D50) TRA [3, 6]: 0.7 | Diversity Index (D50) TRB [3, 6]: 0.5 | TCR clonality of responding CD4 T cells ([3]; donor BD0011, compared with non-proliferating CD4 population): a bias of TCR Vβ and Vα sequences among CD4+ proliferating cells (CFSE^low)

LQYM-cit-ADQAAGGLR [collagen II]
binding to HLA-DP4 (literature) (HLA-DP4): not to bind to HLA-DP4

NQDFTN-cit-INKLKNS [fibrinogen]
binding to HLA-DP4 (literature) (HLA-DP4): not to bind to HLA-DP4

VIGMDVAASEFF-cit-SG [Enolase 241-255 cit]
shorter epitope mapping in HLA-DR4 transgenic mice [1]: consistent with findings in the HLA-DR4 transgenic mice mapping shorter peptide sequences

VIGMDVAASEFF-cit-SGKYDLD [Enolase 241-260 cit]
IFNγ ELISpot response in presence of CD4 blocking antibody [2]: Responses were lost

cit-SYVTTST-cit-TYSLGS [Vimentin 28-42 cit]
shorter epitope mapping in HLA-DR4 transgenic mice [1]: consistent with findings in the HLA-DR4 transgenic mice mapping shorter peptide sequences

cit-SYVTTST-cit-TYSLGSAL-cit-PSTS [Vimentin 28-49 cit]
IFNγ ELISpot response in presence of CD4 blocking antibody [2]: Responses were lost | Diversity Index (D50) TRA [3, 7]: 12.8 | Diversity Index (D50) TRB [3, 7]: 17 | Diversity Index (D50) TRA [3, 8]: 0.4 | Diversity Index (D50) TRB [3, 8]: 0.2 | TCR clonality of responding CD4 T cells ([3]; donor BD0008, compared with non-proliferating CD4 population): a bias of TCR Vβ and Vα sequences among CD4+ proliferating cells (CFSE^low)

non-biotinylated Hepatitis B surface antigen aa 181–193 peptide
percent inhibition of the binding of the biotinylated Hepatitis B peptide [4]: 50%
